From ChEMBL document CHEMBL1133004, “3-Alkylamino-4H-pyrido[2,3-e]-1,2,4-thiadiazine 1,1-dioxides structurally related to diazoxide and pinacidil as potassium channel openers acting on vascular smooth muscle cells: design, synthesis, and pharmacological evaluation” (2000)

What was measured:
Assay type in all cases: functional
Rattus norvegicus [1] = species on record: Rattus norvegicus; experiment: Concentration giving 50% relaxation of the 30 mM KCL-induced contraction of rat aorta rings; details: read-out: ED50 (the source's name)
Outline: (§1)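 Endothelium-denuded aortic rings (3-4 mm) from fed Wistar rats (250-300 g), held at 1 g tension in Krebs-bicarbonate at 37 °C under O2/CO2 (95/5), isometric recording. After 60 min equilibration, contracted with 30 or 80 mM KCl as specified. At plateau, drug was added cumulatively to maximal relaxation or 1 mM. Glibenclamide (1 or 10 µM) was present throughout where stated. ED50 was read graphically as 50% inhibition of the KCl plateau.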

Cavia porcellus = species on record: Cavia porcellus; experiment: Inhibition of electrically stimulated contractions of guinea pig ileum segments.; details: read-out: ED50 (the source's name)
Outline: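 Ileum segments (4 cm, taken ≥10 cm from cecum) from adult guinea pigs (300-400 g), 1 g initial load, Krebs-bicarbonate at 37 °C, gassed 95% O2/5% CO2. Coaxial stimulation at 0.5-ms pulses, 0.1 Hz, 5-25 V, with isometric recording. Drug was added cumulatively to maximal effect and expressed as % of the 5-min pre-drug response. ED50 was assessed graphically.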

Rattus norvegicus [2] = species on record: Rattus norvegicus; experiment: Insulin secretion from rat pancreatic islets (RIS) in the presence of 16.7 mM glucose at 50 uM
Outline: (§2)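 Collagenase-isolated islets from fed Wistar rats (180-220 g), in groups of 10. Preincubated 30 min at 37 °C in bicarbonate salt medium with 2.8 mM glucose and 0.5% albumin under O2/CO2. Then incubated 90 min at 37 °C with 16.7 mM glucose plus drug. Insulin was measured by radioimmunoassay against a rat insulin standard and reported as % residual release.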

Rattus norvegicus [3] = species on record: Rattus norvegicus; experiment: Effect on Oxytocin-Induced contractions of rat uterus at 100 uM
Outline: (§3)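 Uterine horns from fed Wistar rats (150-200 g) primed the day before with im diethylstilboestrol dipropionate (0.1 mL/100 g of 1 mg/mL oily solution). Horns were superfused with Tyrode at 37 °C under O2/CO2 (95/5). 20 mU oxytocin was injected at 10-min intervals until contractions (AUC) were constant, then repeated ≥3 times per drug concentration. Response is given as % of the drug-free oxytocin contraction.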

Rattus norvegicus [4] = species on record: Rattus norvegicus; experiment: Effect on contractile activity of 30 mM potassium-Depolarized rat aorta incubated in the presence of 10 uM Glibenclamide; details: read-out: ED50 (the source's name); outline: as §1
Rattus norvegicus [5] = species on record: Rattus norvegicus; experiment: Effect on contractile activity of 30 mM potassium-Depolarized rat aorta incubated in the absence of Glibenclamide; details: read-out: ED50 (the source's name); outline: as §1
Rattus norvegicus [6] = species on record: Rattus norvegicus; experiment: Effect on Oxytocin-Induced contractions of rat uterus at 50 uM; outline: as §3
Rattus norvegicus [7] = species on record: Rattus norvegicus; experiment: Effect on Oxytocin-Induced contractions of rat uterus at 10 uM; outline: as §3
Rattus norvegicus [8] = species on record: Rattus norvegicus; experiment: Effect on contractile activity of 80 mM potassium-Depolarized rat aorta; details: read-out: ED50 (the source's name); outline: as §1
Rattus norvegicus [9] = species on record: Rattus norvegicus; experiment: Effect on contractile activity of 30 mM potassium-Depolarized rat aorta incubated in the presence of 1 uM Glibenclamide; details: read-out: ED50 (the source's name); outline: as §1
Rattus norvegicus [10] = species on record: Rattus norvegicus; experiment: Effect on Insulin secretion from rat pancreatic islets (RIS) in the presence of 16.7 mM glucose at 10 uM; outline: as §2
Rattus norvegicus [11] = species on record: Rattus norvegicus; experiment: Effect on Oxytocin-Induced contractions of rat uterus at concentrations 50 uM; outline: as §3
Rattus norvegicus [12] = species on record: Rattus norvegicus; experiment: Effect on Oxytocin-Induced contractions of rat uterus at concentrations 100 uM; outline: as §3
Rattus norvegicus [13] = species on record: Rattus norvegicus; experiment: Effect on Oxytocin-Induced contractions of rat uterus at concentrations 10 uM; outline: as §3
Rattus norvegicus [14] = species on record: Rattus norvegicus; experiment: Compound is evaluated for the effect on Oxytocin-Induced contractions of rat uterus at 50 uM; outline: as §3
Rattus norvegicus [15] = species on record: Rattus norvegicus; experiment: Compound is evaluated for the effect on Oxytocin-Induced contractions of rat uterus at 100 uM; outline: as §3
Rattus norvegicus [16] = species on record: Rattus norvegicus; experiment: Compound is evaluated for the effect on Oxytocin-Induced contractions of rat uterus at 10 uM; outline: as §3

| Compound | EC50 (Rattus norvegicus [1]) [µM] | EC50 (Cavia porcellus) [µM] | RIS (Rattus norvegicus [2]) [%] | also measured |
| --- | --- | --- | --- | --- |
| O=S1(=O)N=C(NCc2ccccc2)Nc2ncccc21 | 21.9 | > 300 | 86.2 | – |
| O=S1(=O)N=C(NCC2CCCCC2)Nc2ncccc21 | 45.7 | 145 | 94.2 | – |
| C[C@@H](NC1=NS(=O)(=O)c2cccnc2N1)c1ccccc1 | 65.2 | > 300 | 71.6 | – |
| C[C@@H](NC1=NS(=O)(=O)c2cc(Cl)cnc2N1)C1CCCCC1 | 3.5 | 13.6 | 6.7 | Contraction (Rattus norvegicus [3]): 22.9%; EC50 (Rattus norvegicus [4]): 8.6 µM; EC50 (Rattus norvegicus [5]): 3.7 µM; Contraction (Rattus norvegicus [6]): 50.9%; Contraction (Rattus norvegicus [7]): 70.6%; EC50 (Rattus norvegicus [8]): 12.3 µM; EC50 (Rattus norvegicus [9]): 5 µM; RIS (Rattus norvegicus [10]): 71.3% |
| C[C@@H](NC1=NS(=O)(=O)c2cc(Cl)cnc2N1)c1ccccc1 | 38.8 | – | 52.3 | Contraction (Rattus norvegicus [3]): 32.6%; Contraction (Rattus norvegicus [6]): 59.4%; Contraction (Rattus norvegicus [7]): 88.4% |
| CC(C)C(C)NC1=NS(=O)(=O)c2cnccc2N1 (stereo unspecified) | 154 | > 300 | 7.1 | RIS (Rattus norvegicus [10]): 26.8% |
| CC(Cc1ccc(O)cc1)NCC(O)c1cc(O)cc(O)c1 (stereo unspecified) [FENOTEROL] | – | – | – | Contraction (Rattus norvegicus [11]): 36.3%; Contraction (Rattus norvegicus [12]): 35.5%; Contraction (Rattus norvegicus [13]): 38.4% |
| O=S1(=O)NC(NCC2CCCCC2)=Nc2ncc(Cl)cc21 | 38.2 | 17.4 | 57.7 | Contraction (Rattus norvegicus [3]): 90.4%; Contraction (Rattus norvegicus [6]): 95.1%; Contraction (Rattus norvegicus [7]): 96.3%; RIS (Rattus norvegicus [10]): 76.8% |
| CC(NC1=NS(=O)(=O)c2cccnc2N1)C(C)(C)C (stereo unspecified) | 7.5 | > 300 | 98.9 | Contraction (Rattus norvegicus [11]): 68%; EC50 (Rattus norvegicus [4]): 107 µM; EC50 (Rattus norvegicus [5]): 10.1 µM; EC50 (Rattus norvegicus [8]): > 300 µM; Contraction (Rattus norvegicus [12]): 57.5%; Contraction (Rattus norvegicus [13]): 93.8%; EC50 (Rattus norvegicus [9]): 65.2 µM |
| CC(NC1=NS(=O)(=O)c2cc(Cl)cnc2N1)C(C)(C)C (stereo unspecified) | 2.3 | > 300 | 41.5 | Contraction (Rattus norvegicus [14]): 67.9%; EC50 (Rattus norvegicus [4]): 33.9 µM; EC50 (Rattus norvegicus [5]): 1.6 µM; Contraction (Rattus norvegicus [15]): 51%; Contraction (Rattus norvegicus [16]): 97.6%; EC50 (Rattus norvegicus [8]): 33 µM; EC50 (Rattus norvegicus [9]): 22.6 µM |
| O=S1(=O)NC(NCc2ccccc2)=Nc2ncc(Cl)cc21 | 43.6 | – | 74.1 | Contraction (Rattus norvegicus [3]): 71.9%; Contraction (Rattus norvegicus [6]): 98.9%; Contraction (Rattus norvegicus [7]): 108.2% |
| CCC(C)NC1=NS(=O)(=O)c2cc(Cl)cnc2N1 (stereo unspecified) | 20 | – | 62.7 | – |
| C[C@@H](NC1=NS(=O)(=O)c2cccnc2N1)C1CCCCC1 | 29.2 | > 300 | 79.9 | – |
| C[C@H](NC1=NS(=O)(=O)c2cc(Cl)cnc2N1)c1ccccc1 | 21.2 | – | 45.9 | Contraction (Rattus norvegicus [3]): 41.1%; Contraction (Rattus norvegicus [6]): 79.3%; Contraction (Rattus norvegicus [7]): 91% |
| C[C@H](NC1=NS(=O)(=O)c2cc(Cl)cnc2N1)C1CCCCC1 | 3.8 | 20.4 | 11.8 | Contraction (Rattus norvegicus [3]): 43.7%; Contraction (Rattus norvegicus [6]): 71.4%; Contraction (Rattus norvegicus [7]): 84.9%; RIS (Rattus norvegicus [10]): 71.9% |
| CC1=NS(=O)(=O)c2cc(Cl)cnc2N1 | > 300 | – | 87.4 | – |
| CCC(C)NC1=NS(=O)(=O)c2cccnc2N1 (stereo unspecified) | 50.9 | – | 85.9 | – |
| C[C@H](NC1=NS(=O)(=O)c2cccnc2N1)c1ccccc1 | 9.9 | > 300 | 73.3 | – |
| CC(N/C(=N\C#N)Nc1ccncc1)C(C)(C)C (stereo unspecified) [PINACIDIL ANHYDROUS] | 0.5 | 9.2 | 92.1 | Contraction (Rattus norvegicus [14]): 35.5%; EC50 (Rattus norvegicus [4]): 42.5 µM; EC50 (Rattus norvegicus [5]): 0.2 µM; Contraction (Rattus norvegicus [15]): 38.1%; Contraction (Rattus norvegicus [16]): 58.1%; EC50 (Rattus norvegicus [8]): 16 µM; EC50 (Rattus norvegicus [9]): 10.4 µM; RIS (Rattus norvegicus [10]): 96% |
| C[C@H](NC1=NS(=O)(=O)c2cccnc2N1)C1CCCCC1 | 25.2 | > 300 | 76.2 | – |
| CC(C)NC1=NS(=O)(=O)c2cccnc2N1 | 132 | > 300 | 78.7 | – |
| CC(C)NC1=NS(=O)(=O)c2cc(Cl)cnc2N1 | 14.6 | > 300 | 74.4 | – |
| CC(C)C(C)NC1=NS(=O)(=O)c2cc(Cl)cnc2N1 (stereo unspecified) | 10.6 | > 300 | 59.3 | EC50 (Rattus norvegicus [4]): 45.1 µM; EC50 (Rattus norvegicus [5]): 8.2 µM; EC50 (Rattus norvegicus [8]): 49.3 µM; EC50 (Rattus norvegicus [9]): 34.1 µM |
| CC(C)C(C)NC1=NS(=O)(=O)c2cccnc2N1 (stereo unspecified) | 27.1 | > 300 | 87.9 | EC50 (Rattus norvegicus [5]): 27.1 µM; EC50 (Rattus norvegicus [8]): > 300 µM |
| CC1=Nc2ccc(Cl)cc2S(=O)(=O)N1 [DIAZOXIDE] | 19.3 | > 300 | 28.8 | Contraction (Rattus norvegicus [14]): 76.3%; EC50 (Rattus norvegicus [4]): 163 µM; EC50 (Rattus norvegicus [5]): 19.5 µM; Contraction (Rattus norvegicus [15]): 67.7%; Contraction (Rattus norvegicus [16]): 93.8%; EC50 (Rattus norvegicus [8]): > 300 µM; EC50 (Rattus norvegicus [9]): 85.8 µM; RIS (Rattus norvegicus [10]): 70% |
